In ChEMBL document CHEMBL2380294, “Design, synthesis and biological activity of multifunctional α,β-unsaturated carbonyl scaffolds for Alzheimer's disease” (Bioorg Med Chem Lett, 2013):
Active and inactive are the calls of the source. The rule behind the calls is not given here.

Columns and labels:
[1] = target: T1, Amyloid-beta precursor protein (Homo sapiens, UniProt P05067); test: Inhibition of amyloid beta (1 to 42) (unknown origin) oligomer assembly at 50 uM after 30 mins by biotinyl-streptavidin assay
T1 sequence (P05067 whole entry): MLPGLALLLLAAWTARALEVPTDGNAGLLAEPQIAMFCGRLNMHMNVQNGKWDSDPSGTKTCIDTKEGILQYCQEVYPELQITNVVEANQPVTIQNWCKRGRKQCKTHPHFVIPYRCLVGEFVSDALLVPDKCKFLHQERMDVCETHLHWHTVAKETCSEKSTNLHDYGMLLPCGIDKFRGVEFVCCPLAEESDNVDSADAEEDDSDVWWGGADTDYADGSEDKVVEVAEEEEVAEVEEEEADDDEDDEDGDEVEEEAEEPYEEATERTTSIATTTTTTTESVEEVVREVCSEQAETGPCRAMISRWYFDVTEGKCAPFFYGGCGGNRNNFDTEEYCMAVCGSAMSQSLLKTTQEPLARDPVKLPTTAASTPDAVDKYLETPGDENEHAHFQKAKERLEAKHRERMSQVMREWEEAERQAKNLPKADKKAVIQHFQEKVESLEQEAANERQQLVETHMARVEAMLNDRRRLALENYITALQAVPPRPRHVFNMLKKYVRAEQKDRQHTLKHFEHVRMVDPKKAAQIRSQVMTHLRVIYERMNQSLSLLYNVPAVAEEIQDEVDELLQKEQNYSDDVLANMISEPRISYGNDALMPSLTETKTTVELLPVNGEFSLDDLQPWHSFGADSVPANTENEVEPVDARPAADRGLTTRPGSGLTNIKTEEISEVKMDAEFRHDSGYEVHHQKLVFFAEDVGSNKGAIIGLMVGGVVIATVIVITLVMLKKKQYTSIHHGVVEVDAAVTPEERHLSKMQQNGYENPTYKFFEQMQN
Procedure, shortened: (§1)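 Biotinyl-Aβ(1-42) was dried from HFIP, disaggregated with TFA for 10 min at room temperature, and taken up in DMSO (500 nM). Monomer was mixed into PBS containing the compound and 1% DMSO at ambient temperature. After 30 min, 0.3% Tween 20 stopped assembly. Oligomers were captured on NeutrAvidin, detected with SA-HRP and TMB, and read at OD450. Solvent control = 100%.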

[2] = target: T1, Amyloid-beta precursor protein; test: Inhibition of amyloid beta ((1 to 42) (unknown origin) oligomer assembly after 30 mins by biotinyl-streptavidin assay; procedure, shortened: as §1
[3] = target: T1, Amyloid-beta precursor protein; test: Inhibition of amyloid beta (1 to 42) (unknown origin) oligomer dissociation after 16 to 18 hrs by ELISA
Procedure, shortened: (§2)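 Disaggregated biotinyl-Aβ(1-42) was diluted in PBS (pH 7.5) to 33.7 nM monomer to preform oligomers. Oligomers (16.8 nM, in PBS + 0.3% Tween 20) were combined with PBS containing the compound and 1% DMSO. The mixture was shaken at 150 rpm at room temperature for 16-18 h. Remaining oligomers were captured on NeutrAvidin and measured by SA-HRP/TMB at OD450.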

[4] = target: T1, Amyloid-beta precursor protein; test: Inhibition of amyloid beta (1 to 42) (unknown origin) oligomer dissociation at 50 uM after 16 to 18 hrs by ELISA; procedure, shortened: as §2
Acetylcholinesterase = Acetylcholinesterase (Homo sapiens, UniProt P22303); test: Inhibition of AChE (unknown origin) by Ellman method
Acetylcholinesterase, sequence (P22303 whole entry): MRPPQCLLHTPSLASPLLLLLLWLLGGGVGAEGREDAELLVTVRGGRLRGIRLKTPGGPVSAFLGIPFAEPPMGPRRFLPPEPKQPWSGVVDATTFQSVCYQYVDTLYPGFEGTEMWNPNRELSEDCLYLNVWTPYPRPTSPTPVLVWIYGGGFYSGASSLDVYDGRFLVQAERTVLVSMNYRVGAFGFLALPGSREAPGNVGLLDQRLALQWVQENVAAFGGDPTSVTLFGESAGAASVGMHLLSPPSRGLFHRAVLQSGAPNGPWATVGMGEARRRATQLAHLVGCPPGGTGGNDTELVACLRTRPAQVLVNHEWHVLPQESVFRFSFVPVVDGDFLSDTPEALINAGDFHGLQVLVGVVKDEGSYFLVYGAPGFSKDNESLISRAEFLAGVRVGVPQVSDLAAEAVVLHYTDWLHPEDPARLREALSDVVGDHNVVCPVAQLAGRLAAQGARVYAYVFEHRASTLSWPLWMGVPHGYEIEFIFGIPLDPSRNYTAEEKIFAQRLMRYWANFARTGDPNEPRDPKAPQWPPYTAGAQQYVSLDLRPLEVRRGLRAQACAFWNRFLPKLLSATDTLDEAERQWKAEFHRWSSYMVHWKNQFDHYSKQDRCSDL

[5] = target: T1, Amyloid-beta precursor protein; test: Inhibition of amyloid beta (1 to 40) (unknown origin) fibril formation assessed as shorter assemblies at 10 uM after 6 days by atomic force microscopy relative to control
Cholinesterase = Cholinesterase (Homo sapiens, UniProt P06276); test: Inhibition of BuChE (unknown origin) by Ellman method
Cholinesterase, sequence (P06276 whole entry): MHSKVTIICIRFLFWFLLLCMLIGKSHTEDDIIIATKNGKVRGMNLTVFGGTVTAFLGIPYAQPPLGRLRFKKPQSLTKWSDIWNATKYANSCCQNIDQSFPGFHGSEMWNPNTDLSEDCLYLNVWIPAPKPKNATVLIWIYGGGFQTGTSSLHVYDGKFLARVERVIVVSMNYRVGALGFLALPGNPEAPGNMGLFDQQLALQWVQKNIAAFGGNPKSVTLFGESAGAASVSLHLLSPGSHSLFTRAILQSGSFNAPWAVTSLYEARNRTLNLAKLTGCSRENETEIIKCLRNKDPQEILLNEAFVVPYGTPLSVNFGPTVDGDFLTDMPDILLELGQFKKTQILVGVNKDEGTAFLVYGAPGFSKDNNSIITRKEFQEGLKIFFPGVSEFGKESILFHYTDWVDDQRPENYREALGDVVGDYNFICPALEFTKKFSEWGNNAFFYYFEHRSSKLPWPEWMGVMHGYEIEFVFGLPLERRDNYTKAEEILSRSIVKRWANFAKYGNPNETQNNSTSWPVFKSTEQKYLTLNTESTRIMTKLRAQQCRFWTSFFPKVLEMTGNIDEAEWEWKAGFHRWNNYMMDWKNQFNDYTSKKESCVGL
Procedure, shortened: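 Equine serum BuChE in 0.1 M phosphate buffer pH 8 with 0.34 mM DTNB, 0.02 unit/mL enzyme and 0.55 mM S-butyrylthiocholine chloride. Inhibitor concentration dependence over 0–50 μM. Percent inhibition versus no-inhibitor control used to derive IC50.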

Compound | inhibition [1] [%] | IC50 [2] [µM] | IC50 [3] [µM] | inhibition [4] [%] | IC50 (Acetylcholinesterase) [µM] | inhibition [5] | IC50 (Cholinesterase) [µM]
COc1ccc2cc(C(=O)CN3CCOCC3)c(=O)oc2c1 | > 65 | 29 | 5 | < 95 | – | – | –
COc1ccc2cc(C(=O)CN3CCC(Cc4ccccc4)CC3)c(=O)oc2c1 | > 65 | 36 | – | < 95 | – | – | –
COc1ccc2cc(C(=O)CN3CCN(Cc4ccccc4)CC3)c(=O)oc2c1 | > 65 | 36 | – | < 95 | 1.76 | Active | –
COc1ccc2cc(C(=O)CN3CCN(c4ncccn4)CC3)c(=O)oc2c1 | > 65 | 1 | 4 | < 95 | – | – | –
COc1ccc2cc(C(=O)CN3CCC(c4ccccc4)CC3)c(=O)oc2c1 | > 65 | 14 | 29 | < 95 | – | – | –
COc1ccc2cc(C(=O)CN3CCN(c4ccccn4)CC3)c(=O)oc2c1 | > 65 | – | – | < 95 | – | – | –
CCN(CC)Cc1cccc(C(=O)/C=C/c2ccc(-c3ccccc3)cc2)c1 | – | – | – | – | – | – | 8.27
COc1ccc2cc(C(=O)CN3CCN(c4ccccc4)CC3)c(=O)oc2c1 | > 65 | 21 | 6.5 | < 95 | – | – | –
